This note sets out measurements from ChEMBL document CHEMBL2021920, “Design, synthesis and biological evaluation of thiazole- and indole-based derivatives for the treatment of type II diabetes” (Eur J Med Chem, 2012).

Assay [1] deals with RAW264.7. Kind of assay: Inhibition of LPS-stimulated TNFalpha production in mouse RAW264.7 cells at […] dosed simultaneously with LPS measured 24 hrs post dose by ELISA. The format is functional. The method, boiled down: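 RAW 264.7 macrophages were seeded and grown for 24 h. Test agents were then added together with LPS, and cells were incubated for a further 24 h before TNF-α output was determined. Results are expressed as percent inhibition.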
For orientation: In an ELISA, binding on a coated surface is turned into a signal by an enzyme label.

The test system of assay [2] is Mus musculus. The experiment in a line: Antidiabetic effect in high-fat diet fed C57BL/6J mouse obesity model assessed as weight gain incidence at 50 mg/kg, po dosed once daily measured after 8 weeks relative to untreated control. In kind it is functional. The method, boiled down:
(§1)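 C57BL/6J animals were kept on a 60% fat diet, or on normal food, for 8 weeks. High-fat groups were dosed orally at 50 mg/kg once daily (suspension in Tween 80/5% saline) or given vehicle, n = 8 per group. Body weight and food intake were followed over the study period.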

Assay [3] relates to Mus musculus. The experiment in a line: Effect on food intake in high-fat diet fed C57BL/6J mouse obesity model at 50 mg/kg, po dosed once daily measured after 8 weeks relative to untreated control. Further details: dose 50 mg/kg. In kind it is functional, organism-based. The method, boiled down:
as §1

Assay [4] deals with Mus musculus. The experiment in a line: Antidiabetic effect in high-fat diet fed C57BL/6J mouse obesity model assessed as reduction in blood glucose at 50 mg/kg, po dosed once daily measured after 8 weeks relative to untreated control. The format is functional, organism-based. Further details: dose 50 mg/kg. The method, boiled down:
(§2)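 Obese C57BL/6J animals on a 60% fat diet were given 50 mg/kg orally each day (suspension in Tween 80/5% saline) or vehicle, n = 8 per group. After 8 weeks, heart blood was taken under anaesthesia and spun at 5,000 g for 15 min at 4 °C. Plasma glucose, TG, TC and ALT were measured on a biochemistry analyzer.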

Assay [5] deals with Mus musculus. The experiment in a line: Antidiabetic effect in high-fat diet fed C57BL/6J mouse obesity model assessed as reduction in plasma triglyceride level at 50 mg/kg, po dosed once daily measured after 8 weeks relative to untreated control. The format is functional. As to conditions: 1344 h. A digest of the protocol: as §2
Assay [6] relates to Mus musculus. The experiment in a line: Antidiabetic effect in high-fat diet fed C57BL/6J mouse obesity model assessed as reduction in plasma total cholesterol level at 50 mg/kg, po dosed once daily measured after 8 weeks relative to untreated control. The format is functional. The note with it: 1344 h. A digest of the protocol: as §2
The test system of assay [7] is Mus musculus. The experiment in a line: Antidiabetic effect in high-fat diet fed C57BL/6J mouse obesity model assessed as reduction in plasma alanine aminotransferase level at 50 mg/kg, po dosed once daily measured after 8 weeks relative to untreated control. The format is functional. As to conditions: 1344 h. The method, boiled down: as §2
For assay [8], the system named is Mus musculus. The experiment in a line: Antidiabetic effect in high-fat diet fed C57BL/6J mouse obesity model assessed as improvement in glucose metabolism level at 50 mg/kg, po dosed once daily measured after 8 weeks by glucose tolerance test. The arrangement: dose 50 mg/kg. In kind it is functional, organism-based. The method, boiled down:
(§3)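 Diet-induced obese C57BL/6J animals were fed a 60% fat diet for 8 weeks, then dosed orally with 50 mg/kg daily (suspension in Tween 80 and 5% saline) or vehicle, n = 8 per group. After a 12 h fast they received either an oral glucose load of 0.5 g/kg (5% glucose) or ip insulin at 2 U/Kg in saline. Blood glucose was read by glucose meter at 0, 15, 30, 60, 90 and 120 min.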

The test system of assay [9] is Mus musculus. Kind of assay: Antidiabetic effect in high-fat diet fed C57BL/6J mouse obesity model assessed as increase in insulin sensitivity level at 50 mg/kg, po dosed once daily measured after 8 weeks by insulin tolerance test. In kind it is functional, organism-based. The arrangement: dose 50 mg/kg. A digest of the protocol: as §3
The subject of assay [10] is Mus musculus. The experiment in a line: Antidiabetic effect in high-fat diet fed C57BL/6J mouse obesity model assessed as reduction in liver fat deposition at 50 mg/kg, po dosed once daily measured after 8 weeks by H&E staining. The format is functional, organism-based. Further details: dose 50 mg/kg. The method, boiled down:
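Livers came from high-fat-fed C57BL/6J animals that had 8 weeks of daily oral dosing at 50 mg/kg or vehicle. Tissue was fixed in 4% buffered formalin, embedded in paraffin or OCT, and serially sectioned. Sections were stained with H&E to assess fat deposition.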

Assay [11] deals with Fatty acid-binding protein, adipocyte (Mus musculus) (UniProt P04117). Kind of assay: Inhibition of mouse ap2 by fluorescent 1,8-anilino-8-naphthalene sulfonate assay. The note with it: read-out: Ki(app).
Fatty acid-binding protein, adipocyte (Mus musculus), sequence (P04117 whole entry, looked up): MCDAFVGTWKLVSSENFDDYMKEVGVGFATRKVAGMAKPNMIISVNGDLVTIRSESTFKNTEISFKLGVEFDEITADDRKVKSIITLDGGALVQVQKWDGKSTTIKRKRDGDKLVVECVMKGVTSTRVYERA

What is called inhibition in vivo is the share of the control response that was lost under treatment.

Active and inactive are the calls of the source. No cut-off for these calls is given here.

With `Cc1sc(NC(=O)CCC(=O)O)nc1-c1ccc(Cl)cc1`, the “inhibition (INH)” value in assay [1] stood at 27.14%.
As to `O=C(O)/C=C/c1cn(Cc2ccccc2F)c2ccccc12`, the “inhibition (INH)” value in assay [1] came to 95.47%. Moreover, the Activity in assay [2] stood at 21.18%. Also, the outcome in assay [3] was inactive. Further, the outcome in [4], in assay [8], in assay [9] and in assay [10] was Active. The inhibition in vivo at 50 mg/kg worked out at 27.1% in assay [5], 38.5% in assay [6] and 26.7% in assay [7]. The Ki in [11] came to 33 nM.
Take `O=C(O)CSCC(=O)Nc1nc(-c2ccc(F)cc2)cs1`: the “inhibition (INH)” value in assay [1] turned out to be 18.19%.
On to `CC(C)(C)c1ccc(Cn2cc(/C=C/C(=O)O)c3ccccc32)cc1`, for which the “inhibition (INH)” value in assay [1] was found to be 50.18%.
Consider `COc1ccc(-c2csc(NC(=O)CCC(=O)O)n2)cc1`, for which the inhibition entry in assay [1] is “inactive”.
With `O=C(O)/C=C/c1cn(Cc2ccc([N+](=O)[O-])cc2)c2ccccc12`, the “inhibition (INH)” value in assay [1] came to 32.34%.
In the case of `O=C(O)Cc1cn(Cc2ccccc2)c2ccccc12`, in assay [1], the “inhibition (INH)” value is reported as 52.17%.
For the compound `O=C(O)Cc1cn(Cc2ccccc2F)c2ccccc12`, in assay [1], the “inhibition (INH)” value is on record as 24.72%.
As to `CCc1c(-c2ccccc2)c(-c2ccccc2)nn1-c1ccccc1-c1cccc(OCC(=O)O)c1`, the “inhibition (INH)” value in assay [1] is recorded as 85.13%.
`O=C(O)CCC(=O)Nc1nc(-c2ccc(Cl)cc2)cs1`: the “inhibition (INH)” value in [1] amounted to 41.22%.
For `CC(C)c1ccc(Cn2cc(/C=C/C(=O)O)c3ccccc32)cc1`, the “inhibition (INH)” value in assay [1] worked out at 92.24%.
Turning to `O=C(O)/C=C/c1cn(Cc2ccc(F)cc2)c2ccccc12`, the “inhibition (INH)” value in assay [1] was found to be 86.78%.
For `O=C(O)CCC(=O)Nc1nc(-c2ccc(Cl)c(Cl)c2)cs1`, the “inhibition (INH)” value in assay [1] is listed as 12.38%.
In the case of `N#Cc1ccc(Cn2cc(/C=C/C(=O)O)c3ccccc32)cc1`, the “inhibition (INH)” value in assay [1] is on record as 31.46%.
Same read-out and setting: the same measure for `O=C(O)CCC(=O)Nc1nc(-c2ccc(Cl)cc2Cl)cs1`: 35.15%; for `O=C(O)CSCC(=O)Nc1nc(-c2ccc([N+](=O)[O-])cc2)cs1`: 43.24%; for `COc1ccc2c(c1)c(/C=C/C(=O)O)cn2Cc1ccccc1F`: 86.67%.
As for `O=C(O)CCC(=O)Nc1nc(-c2ccc3ccccc3c2)cs1`, in [1], the “inhibition (INH)” value is 58.75%.
As to `Cc1ccc2c(c1)c(/C=C/C(=O)O)cn2Cc1ccccc1F`, the “inhibition (INH)” value in [1] is 11.18%.
In the case of `O=C(O)CCC(=O)Nc1nc(-c2ccc(F)cc2)cs1`, in [1], the “inhibition (INH)” value is on record as 27.24%.
Turning to `O=C(O)CCC(=O)Nc1nc(-c2ccc(F)c(F)c2)cs1`, the “inhibition (INH)” value in assay [1] is on record as 92.45%.
Regarding `Cc1ccc(-c2csc(NC(=O)CCC(=O)O)n2)cc1`, the “inhibition (INH)” value in assay [1] was 36.67%.
On to `COc1ccc2c(c1)c(/C=C/C(=O)O)cn2Cc1ccc(F)cc1`, for which the “inhibition (INH)” value in assay [1] came to 94.28%.
On to `O=C(O)CSCC(=O)Nc1nc(-c2ccc(Cl)cc2)cs1`, for which the “inhibition (INH)” value in assay [1] was determined as 23.45%.
For `O=C(O)Cc1cn(Cc2ccc(F)cc2)c2ccccc12`, the “inhibition (INH)” value in [1] amounted to 92.24%.
On the same count and under the same terms, the same measure for `Cc1ccccc1Cn1cc(CC(=O)O)c2ccccc21`: 14.29%.
On to `COc1ccc2c(c1)c(/C=C/C(=O)O)cn2Cc1cccc(F)c1`, for which the inhibition result in assay [1] was “inactive”.
As to `Cc1c(/C=C/C(=O)O)c2ccccc2n1Cc1cccc(F)c1`, the inhibition result in assay [1] was “inactive”.
With `O=C(O)/C=C/c1cn(Cc2cccc3ccccc23)c2ccccc12`, in assay [1], the “inhibition (INH)” value was 93.28%.
Regarding `Cc1ccc2c(c1)c(/C=C/C(=O)O)cn2Cc1cccc(F)c1`, the inhibition entry in assay [1] was “inactive”.
Turning to `Cc1ccc(Cn2cc(/C=C/C(=O)O)c3ccccc32)cc1`, in [1], the “inhibition (INH)” value worked out at 66.56%.
As for `Cc1sc(NC(=O)CCC(=O)O)nc1-c1ccccc1`, in assay [1], the “inhibition (INH)” value is listed as 25.23%.
Turning to `O=C(O)/C=C/c1cn(Cc2cccc(F)c2)c2ccccc12`, in [1], the “inhibition (INH)” value is 36.36%.
As for `O=C(O)CSCC(=O)Nc1nc(-c2ccc(C(F)(F)F)cc2)cs1`, the “inhibition (INH)” value in assay [1] is 37.26%.
As to `O=C(O)CCC(=O)Nc1nc(-c2ccccc2Cl)cs1`, the “inhibition (INH)” value in [1] was 8.56%.
In the case of `O=C(O)CCC(=O)Nc1nc(-c2ccc(C(F)(F)F)cc2)cs1`, the “inhibition (INH)” value in assay [1] was 12.15%.
As to `O=C(O)Cc1cn(Cc2cccc(F)c2)c2ccccc12`, in assay [1], the inhibition result is “inactive”.
As for `Cc1ccccc1Cn1cc(/C=C/C(=O)O)c2ccccc21`, the inhibition entry in assay [1] was “inactive”.
Consider `O=C(O)/C=C/c1cn(Cc2ccccc2)c2ccccc12`, for which the “inhibition (INH)” value in assay [1] worked out at 18.17%.
For the compound `Cc1c(/C=C/C(=O)O)c2ccccc2n1Cc1ccccc1F`, in [1], the “inhibition (INH)” value came out at 93.27%.
